Laboratory results published in ChEMBL document CHEMBL5380855, “Acetyl-Click Screening Platform Identifies Small-Molecule Inhibitors of Histone Acetyltransferase 1 (HAT1)” (J Med Chem, 2023).
Activity calls are given as the source filed them. No cut-off for these calls is given here.

Experiments:
[1] = molecular target: T1, HAT1/Rbap46 (Homo sapiens) (UniProt Q16576+O14929); assay: (§1) Inhibition of C-terminal FLAG tagged full length human HAT1/Rbap46 transfected in HEK293F cells using histone H4 peptide as substrate and 4-pentynoyl-CoA as cofactor at 10 uM preincubated for 10 mins followed by 4-pentynoyl-CoA addition and measured after 1 to 4 hrs by amplex red dye based fluorescence analysis; type: cell-based; conditions: time 70-250 min
T1 sequence (O14929 2-419 partner limits assumed): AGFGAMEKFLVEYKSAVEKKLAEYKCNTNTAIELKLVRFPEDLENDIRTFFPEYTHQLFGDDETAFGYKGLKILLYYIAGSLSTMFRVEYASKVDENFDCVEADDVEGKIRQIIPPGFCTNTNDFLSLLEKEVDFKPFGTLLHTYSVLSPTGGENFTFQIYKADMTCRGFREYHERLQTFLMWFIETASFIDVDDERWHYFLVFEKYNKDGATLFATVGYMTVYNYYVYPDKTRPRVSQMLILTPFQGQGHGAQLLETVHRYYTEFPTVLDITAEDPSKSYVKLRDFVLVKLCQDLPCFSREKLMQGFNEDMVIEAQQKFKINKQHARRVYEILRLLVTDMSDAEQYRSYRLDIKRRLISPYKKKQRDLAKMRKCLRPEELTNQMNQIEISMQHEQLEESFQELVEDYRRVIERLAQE
T1 sequence (Q16576 2-425 limits assumed): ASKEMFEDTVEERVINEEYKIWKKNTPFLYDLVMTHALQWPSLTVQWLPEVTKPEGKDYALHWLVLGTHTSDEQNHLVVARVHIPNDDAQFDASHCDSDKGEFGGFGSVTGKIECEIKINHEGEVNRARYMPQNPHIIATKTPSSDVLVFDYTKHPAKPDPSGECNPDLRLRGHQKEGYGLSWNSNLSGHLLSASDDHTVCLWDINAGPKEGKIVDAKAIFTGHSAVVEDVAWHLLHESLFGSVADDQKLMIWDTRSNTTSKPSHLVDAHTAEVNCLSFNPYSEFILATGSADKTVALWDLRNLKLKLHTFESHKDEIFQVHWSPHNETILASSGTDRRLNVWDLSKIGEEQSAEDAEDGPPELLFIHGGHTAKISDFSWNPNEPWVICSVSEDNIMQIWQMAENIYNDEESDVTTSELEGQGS

[2] = molecular target: T1, HAT1/Rbap46 (Homo sapiens); assay: as §1, with “at 100” for “at 10”, “1 hr” for “1 to 4 hrs”, “analysis relative to control” for “analysis”; type: cell-based; conditions: time 70.0 min
[3] = molecular target: T1, HAT1/Rbap46 (Homo sapiens); assay: as §1, with “cofactor” for “cofactor at 10 uM”, “hr” for “to 4 hrs”, “analysis relative to control” for “analysis”; type: cell-based; parameters: concentration or dose not given beside the values; conditions: time 70.0 min
[4] = molecular target: HAT1/Rbap46 (Homo sapiens, UniProt O14929+Q16576); assay: Inhibition of C-terminal FLAG tagged full length human HAT1/Rbap46 transfected in HEK293F cells using histone H4 peptide as substrate and 4-pentynoyl-CoA as cofactor preincubated for 10 mins followed by 4-pentynoyl-CoA addition and measured after 1 hr by amplex red dye based fluorescence analysis; type: cell-based
Sequence of HAT1/Rbap46 (Q16576 whole entry): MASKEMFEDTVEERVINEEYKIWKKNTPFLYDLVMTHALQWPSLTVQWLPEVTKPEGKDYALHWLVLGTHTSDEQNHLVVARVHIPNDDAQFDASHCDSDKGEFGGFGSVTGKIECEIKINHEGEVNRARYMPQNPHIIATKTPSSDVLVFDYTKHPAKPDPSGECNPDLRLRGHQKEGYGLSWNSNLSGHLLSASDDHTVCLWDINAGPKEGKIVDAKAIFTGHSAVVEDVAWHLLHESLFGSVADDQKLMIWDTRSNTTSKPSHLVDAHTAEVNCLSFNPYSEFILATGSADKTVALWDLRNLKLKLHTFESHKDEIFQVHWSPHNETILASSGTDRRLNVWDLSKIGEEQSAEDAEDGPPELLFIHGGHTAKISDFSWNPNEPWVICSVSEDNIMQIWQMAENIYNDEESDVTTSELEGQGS
Sequence of HAT1/Rbap46 (O14929 whole entry): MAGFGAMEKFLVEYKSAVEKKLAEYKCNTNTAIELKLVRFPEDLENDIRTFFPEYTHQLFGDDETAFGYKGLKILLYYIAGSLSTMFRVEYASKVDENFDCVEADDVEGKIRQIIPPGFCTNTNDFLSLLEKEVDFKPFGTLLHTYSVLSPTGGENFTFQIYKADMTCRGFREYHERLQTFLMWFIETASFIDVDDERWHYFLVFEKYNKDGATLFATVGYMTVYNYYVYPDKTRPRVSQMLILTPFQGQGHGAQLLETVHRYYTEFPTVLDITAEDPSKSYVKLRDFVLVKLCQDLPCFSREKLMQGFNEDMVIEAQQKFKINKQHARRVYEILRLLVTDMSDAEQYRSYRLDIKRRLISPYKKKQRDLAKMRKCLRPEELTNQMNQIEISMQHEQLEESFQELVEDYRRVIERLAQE

[5] = molecular target: T1, HAT1/Rbap46 (Homo sapiens); assay: as §1, with “at 1 to 100” for “at 10”, “1 hr” for “1 to 4 hrs”, “analysis relative to control” for “analysis”; type: cell-based; conditions: dose 1-100 µM, time 70.0 min
[6] = system: HCC1806; assay: Cytotoxicity against human HCC1806 cells assessed as inhibition of cell growth by resazurin dye based fluorescence analysis; type: functional
How it was run: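 HCC1806 cells were treated across a range of doses. Growth was read by resazurin reduction to resorufin, with fluorescence at 590 nm.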

[7] = Toxicity in mouse assessed as drug tolerance up to 250 mg/kg, ip administered as single dose; type: organism-based; conditions: in vivo
[8] = Toxicity in mouse assessed as signs of distress at 500 mg/kg, ip administered as single dose; type: organism-based; conditions: in vivo
[9] = Terminal elimination half life in CD1 mouse at 100 mg/kg, ip measured after 15 to 4320 mins by LC-MS/MS analysis; type: ADME, organism-based; conditions: in vivo, time 15-4320 min, read-out: LambdaZ
How it was run: (§2)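 Mice received one intraperitoneal injection at 100 mg/kg. Plasma concentrations of the drug were followed over time, out to 72 h, and PK parameters were derived from the plasma concentration–time profile.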

[10] = Tmax in CD1 mouse at 100 mg/kg, ip measured after 15 to 4320 mins by LC-MS/MS analysis; type: ADME, organism-based; conditions: in vivo, time 15-4320 min; how it was run: as §2
[11] = Cmax in CD1 mouse at 100 mg/kg, ip measured after 1 hr by LC-MS/MS analysis; type: ADME, organism-based; parameters: dose 100 mg/kg, time 1 hrs, route ip; conditions: in vivo; how it was run: as §2
[12] = Cmax in CD1 mouse at 100 mg/kg, ip measured after 72 hrs by LC-MS/MS analysis; type: ADME, organism-based; parameters: time 72 hrs, dose 100 mg/kg, route ip; conditions: in vivo; how it was run: as §2
[13] = AUClast in CD1 mouse at 100 mg/kg, ip measured after 15 to 4320 mins by LC-MS/MS analysis; type: ADME, organism-based; parameters: time lower 15 min, dose 100 mg/kg, time upper 4320 min, route ip; conditions: in vivo; how it was run: as §2
[14] = Observed apparent volume of distribution during terminal phase in CD1 mouse at 100 mg/kg, ip measured after 15 to 4320 mins by LC-MS/MS analysis; type: ADME, organism-based; conditions: in vivo, time 15-4320 min, read-out: Vz/F; how it was run: as §2
[15] = Observed clearance in CD1 mouse at 100 mg/kg, ip measured after 15 to 4320 mins by LC-MS/MS analysis; type: ADME, organism-based; conditions: in vivo, time 15-4320 min; how it was run: as §2
[16] = system: Mus musculus; assay: In vivo inhibition of HAT-1 in NSG mouse xenografted with human A549 cells assessed as reduction in Histone H4 lysine 12 acetylation in tumor administered as single ip injection and measured after 24 hrs by immunofluorescence analysis; type: functional, organism-based; conditions: dose 25-100 mg/kg
How it was run: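 A549 tumours were established in NSG mice and given one i.p. dose of vehicle or drug. Tumours were harvested 24 h later and sections immunostained for H4K12Ac. Median nuclear fluorescence was taken from all nuclei in 2 images per group; one-way ANOVA.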

[17] = system: A549; assay: Antitumor activity against human A549 cells xenografted in NSG mouse assessed as reduction in tumor growth at 50 to 100 mg/kg, ip administered once for every 3 days starting from day 13 post tumor implantation by digital caliper method; type: functional, organism-based; conditions: dose 50-100 mg/kg
How it was run: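 A549 cells were implanted in both flanks of NSG mice and tumours were allowed to establish for 13 days. Vehicle or drug (50 or 100 mg/kg) was then injected i.p. once every third day.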

[18] = molecular target: Histone acetyltransferase KAT5 (Homo sapiens, UniProt Q92993); assay: Inhibition of human KAT5 incubated for 20 mins followed by 3H-Acetyl CoA addition and measured after 30 mins
[19] = molecular target: Histone acetyltransferase KAT6B (Homo sapiens, UniProt Q8WYB5); assay: Inhibition of human MYST4 incubated for 20 mins followed by 3H-Acetyl CoA addition and measured after 30 mins
Sequence of Histone acetyltransferase KAT6B (Q8WYB5 whole entry): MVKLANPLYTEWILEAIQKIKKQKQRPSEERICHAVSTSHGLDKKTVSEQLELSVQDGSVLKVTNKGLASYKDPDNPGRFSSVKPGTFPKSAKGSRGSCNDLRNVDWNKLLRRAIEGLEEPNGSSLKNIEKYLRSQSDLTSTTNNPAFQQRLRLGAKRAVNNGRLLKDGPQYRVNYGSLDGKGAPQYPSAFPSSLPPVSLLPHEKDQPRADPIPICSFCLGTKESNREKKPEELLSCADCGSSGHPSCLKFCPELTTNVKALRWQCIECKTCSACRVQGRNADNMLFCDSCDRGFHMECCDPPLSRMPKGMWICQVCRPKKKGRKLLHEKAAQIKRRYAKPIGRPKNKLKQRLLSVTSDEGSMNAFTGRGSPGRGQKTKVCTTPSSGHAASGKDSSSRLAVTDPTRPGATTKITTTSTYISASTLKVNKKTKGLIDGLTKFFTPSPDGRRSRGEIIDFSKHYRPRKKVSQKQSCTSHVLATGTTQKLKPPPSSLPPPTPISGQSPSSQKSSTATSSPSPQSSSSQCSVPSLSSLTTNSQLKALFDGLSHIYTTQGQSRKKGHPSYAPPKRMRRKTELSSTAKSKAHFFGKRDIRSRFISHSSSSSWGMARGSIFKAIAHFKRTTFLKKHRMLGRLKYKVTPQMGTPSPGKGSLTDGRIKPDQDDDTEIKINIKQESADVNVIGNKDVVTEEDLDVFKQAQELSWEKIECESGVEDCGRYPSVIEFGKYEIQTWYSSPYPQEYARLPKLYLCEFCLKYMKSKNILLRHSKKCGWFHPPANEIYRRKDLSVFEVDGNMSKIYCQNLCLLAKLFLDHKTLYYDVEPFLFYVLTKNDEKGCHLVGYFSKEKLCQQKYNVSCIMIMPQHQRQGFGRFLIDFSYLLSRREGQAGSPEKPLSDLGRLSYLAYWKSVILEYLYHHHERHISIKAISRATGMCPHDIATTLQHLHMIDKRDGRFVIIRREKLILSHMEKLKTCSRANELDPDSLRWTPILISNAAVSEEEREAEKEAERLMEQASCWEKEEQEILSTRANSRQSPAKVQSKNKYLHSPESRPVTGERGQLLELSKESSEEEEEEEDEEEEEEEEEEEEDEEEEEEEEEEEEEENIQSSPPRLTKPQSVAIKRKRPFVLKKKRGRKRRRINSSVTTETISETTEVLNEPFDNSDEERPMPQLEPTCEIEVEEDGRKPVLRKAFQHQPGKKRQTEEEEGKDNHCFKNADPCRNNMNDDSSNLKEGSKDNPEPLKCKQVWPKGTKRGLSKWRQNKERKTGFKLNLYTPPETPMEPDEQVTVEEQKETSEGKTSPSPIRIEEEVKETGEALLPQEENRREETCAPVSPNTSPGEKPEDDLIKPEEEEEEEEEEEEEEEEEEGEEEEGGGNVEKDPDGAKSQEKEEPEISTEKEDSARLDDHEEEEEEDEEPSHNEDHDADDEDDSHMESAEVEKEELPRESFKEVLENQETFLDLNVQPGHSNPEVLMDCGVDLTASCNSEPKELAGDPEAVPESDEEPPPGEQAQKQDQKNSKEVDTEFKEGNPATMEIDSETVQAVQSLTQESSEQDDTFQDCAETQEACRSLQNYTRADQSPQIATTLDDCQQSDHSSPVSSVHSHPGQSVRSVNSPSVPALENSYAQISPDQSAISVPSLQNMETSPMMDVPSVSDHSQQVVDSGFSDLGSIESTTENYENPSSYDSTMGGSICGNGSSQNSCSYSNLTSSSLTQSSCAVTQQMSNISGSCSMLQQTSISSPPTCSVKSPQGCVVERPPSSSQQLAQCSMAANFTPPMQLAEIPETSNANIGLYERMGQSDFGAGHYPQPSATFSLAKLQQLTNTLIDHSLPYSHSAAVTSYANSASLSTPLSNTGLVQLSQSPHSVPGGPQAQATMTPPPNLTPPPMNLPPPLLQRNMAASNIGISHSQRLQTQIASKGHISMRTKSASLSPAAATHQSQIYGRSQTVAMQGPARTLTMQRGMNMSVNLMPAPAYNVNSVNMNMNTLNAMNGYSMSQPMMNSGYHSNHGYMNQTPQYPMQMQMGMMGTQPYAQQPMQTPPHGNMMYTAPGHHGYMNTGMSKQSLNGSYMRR

[20] = molecular target: Histone acetyltransferase KAT2A (Homo sapiens) (UniProt Q92830); assay: Inhibition of human GCN5 at 100 uM incubated for 20 mins followed by 3H-Acetyl CoA addition and measured after 30 mins; conditions: time 50.0 min
[21] = molecular target: Histone acetyltransferase KAT2B (Homo sapiens) (UniProt Q92831); assay: Inhibition of human pCAF at 100 uM incubated for 20 mins followed by 3H-Acetyl CoA addition and measured after 30 mins; conditions: time 50.0 min
Sequence of Histone acetyltransferase KAT2B (Homo sapiens) (Q92831 whole entry, looked up): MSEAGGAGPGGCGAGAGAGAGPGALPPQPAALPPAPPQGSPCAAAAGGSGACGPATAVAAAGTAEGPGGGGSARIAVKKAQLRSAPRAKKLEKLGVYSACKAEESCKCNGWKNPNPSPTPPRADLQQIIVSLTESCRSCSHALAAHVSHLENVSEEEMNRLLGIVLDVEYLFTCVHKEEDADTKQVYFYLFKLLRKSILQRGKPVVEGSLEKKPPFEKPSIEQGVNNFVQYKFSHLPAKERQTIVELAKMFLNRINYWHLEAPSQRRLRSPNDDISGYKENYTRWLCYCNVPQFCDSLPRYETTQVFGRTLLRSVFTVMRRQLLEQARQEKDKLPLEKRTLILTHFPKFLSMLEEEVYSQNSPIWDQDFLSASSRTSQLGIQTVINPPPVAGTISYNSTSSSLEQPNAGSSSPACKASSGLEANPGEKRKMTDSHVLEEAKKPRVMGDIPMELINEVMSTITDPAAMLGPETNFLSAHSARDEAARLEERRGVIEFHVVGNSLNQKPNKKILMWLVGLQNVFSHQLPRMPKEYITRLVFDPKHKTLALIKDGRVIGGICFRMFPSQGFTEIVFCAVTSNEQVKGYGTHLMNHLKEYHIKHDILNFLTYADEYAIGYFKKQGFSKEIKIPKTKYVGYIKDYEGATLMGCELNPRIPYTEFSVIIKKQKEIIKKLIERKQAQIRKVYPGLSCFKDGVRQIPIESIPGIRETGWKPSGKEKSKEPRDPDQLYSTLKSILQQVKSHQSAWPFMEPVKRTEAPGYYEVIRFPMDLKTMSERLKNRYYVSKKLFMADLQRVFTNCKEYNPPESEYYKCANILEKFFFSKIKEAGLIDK

[22] = organism: Homo sapiens; assay: Inhibition of FAD-dependent oxidase (unknown origin)
[23] = system: HCC1806; assay: Cytotoxicity against human HCC1806 cells assessed as inhibition of cell growth incubated for 48 hrs by celltiter blue analysis; type: functional, cell-based

CC(=O)N[C@@H](CCCCNC(=O)SCCNC(=O)CCNC(=O)[C@H](O)C(C)(C)COP(=O)(O)OP(=O)(O)OC[C@H]1O[C@@H](n2cnc3c(N)ncnc32)[C@H](O)[C@@H]1OP(=O)(O)O)C(N)=O
inhibition [1]: inactive

CCc1cc2c(cc1Cl)nc1c(=O)[nH]c(=O)nc-1n2CCOCc1cccc(F)c1
inhibition [2]: 24%

CCc1cc2c(cc1Cl)nc1c(=O)[nH]c(=O)nc-1n2CCOCc1ccc(C#N)cc1
inhibition [2]: 26%

CCc1cc2c(cc1Cl)nc1c(=O)[nH]c(=O)nc-1n2CCOCc1cccc(C(F)(F)F)c1
inhibition [2]: 23%

CCc1cc2c(cc1Cl)nc1c(=O)[nH]c(=O)nc-1n2CCCOc1ccc(C#N)cc1
inhibition [2]: 25%

O=C(O)Cc1ccc(/N=N/c2c(O)c(C(=O)O)cc3ccccc23)cc1
inhibition [3]: 72.2%

CCc1cc2c(cc1Cl)nc1c(=O)[nH]c(=O)nc-1n2CCCOc1ccc(-c2ccccc2)cc1
inhibition [2]: 8%

CCc1cc2nc3c(=O)[nH]c(=O)nc-3n(C[C@H](O)[C@H](O)[C@H](O)CO)c2cc1Cl
inhibition [2]: 61%
inhibition [3]: 64%

CCc1cc2c(cc1Cl)nc1c(=O)[nH]c(=O)nc-1n2CCOC(C)=O
inhibition [2]: 49%

CCCC(=O)OC[C@@H](OC(=O)CCC)[C@@H](OC(=O)CCC)[C@H](Cn1c2nc(=O)[nH]c(=O)c-2nc2cc(C)c(C)cc21)OC(=O)CCC
IC50 [4]: 17 µM

CCc1cc2c(cc1Cl)nc1c(=O)[nH]c(=O)nc-1n2CCCc1cc(F)cc(F)c1
inhibition [2]: 15%

NC(=S)c1cn([C@@H]2O[C@H](CO)[C@@H](O)[C@H]2O)c2ncnc(N)c12
inhibition [3]: 72.2%

CCc1cc2c(cc1Cl)nc1c(=O)[nH]c(=O)nc-1n2CCOc1cccc(F)c1
inhibition [2]: 17%

CCC(=O)Nc1cc2[nH]c3nc(=O)n(Cc4ccccc4)c(=O)c-3nc2cc1C
inhibition [3]: 28%

CC(=O)OCCn1c2nc(=O)[nH]c(=O)c-2nc2cc(C)c(C)cc21
inhibition [3]: 51%

O=C1CN2Cc3c(ccc(Cl)c3Cl)N=C2N1
inhibition [2]: -5%

CCc1cc2c(cc1Cl)nc1c(=O)[nH]c(=O)nc-1n2CCOc1cccc(C(F)(F)F)c1
inhibition [2]: 11%

CCc1cc2c(cc1Cl)nc1c(=O)[nH]c(=O)nc-1n2CCOc1ccc(Br)cc1
inhibition [2]: 8%

CCc1cc2c(cc1Cl)nc1c(=O)[nH]c(=O)nc-1n2CCCc1ccc(Br)cc1
inhibition [2]: 9%

CCc1cc2c(cc1Cl)nc1c(=O)[nH]c(=O)nc-1n2CC(C)(C)C
inhibition [2]: 62%

CCc1cc2c(cc1Cl)nc1c(=O)[nH]c(=O)nc-1n2CCOc1ccccn1
inhibition [2]: 55%

O=c1nc2n(CC(O)C(O)C(O)C(O)CO)c3cc(Cl)c(Cl)cc3nc-2c(=O)[nH]1 (stereo not given)
IC50 [4]: 62.6 µM
inhibition [2]: 31%
inhibition [3]: 46%

CCc1cc2c(cc1Cl)nc1c(=O)[nH]c(=O)nc-1n2CCCOc1cccc(C(F)(F)F)c1
inhibition [2]: 19%

Cc1cc2nc3c(=O)[nH]c(=O)nc-3n(C[C@H](O)[C@H](O)[C@H](O)COP(=O)(O)O)c2cc1C
inhibition [5]: inactive

CCc1cc2c(cc1Cl)nc1c(=O)[nH]c(=O)nc-1n2CCOCC1CCN(C(=O)OC(C)(C)C)CC1
inhibition [2]: 50%

CCc1cc2c(cc1Cl)nc1c(=O)[nH]c(=O)nc-1n2CCOCc1ccccc1
inhibition [2]: 49%

CCc1cc2c(cc1Cl)nc1c(=O)[nH]c(=O)nc-1n2CCCOc1ccc(C)cc1
inhibition [2]: 12%

CCc1cc2c(cc1Cl)nc1c(=O)[nH]c(=O)nc-1n2CCOCC(C)C
EC50 [6]: 10.4 µM
Activity [7]: Non-Toxic
Activity [8]: Toxic
half-life [9]: 25.4 h
Tmax [10]: 1 h
Cmax [11]: 70.1 µM
Cmax [12]: 2.05 µM
AUC(0-t) [13]: 641 µM·h
Vd/F [14]: 13.6 L/kg
CL/F [15]: 6.2 mL/min/kg
inhibition [16]: Dose-Dependent Effect
Activity [17]: Active
IC50 [18]: > 100 µM
IC50 [19]: > 100 µM
inhibition [20]: inactive
inhibition [21]: inactive
inhibition [22]: inactive

CC(=O)Nc1cc2[nH]c3nc(=O)n(CC4CCCCC4)c(=O)c-3nc2cc1C
inhibition [3]: 25%

CCc1cc2c(cc1Cl)nc1c(=O)[nH]c(=O)nc-1n2CCOc1ccc(F)cc1
inhibition [2]: 1%

Cc1cc2nc3c(=O)[nH]c(=O)nc-3n(C[C@H](O)[C@H](O)[C@H](O)CO)c2cc1N(C)C
inhibition [2]: 7%
inhibition [23]: Active

CCc1cc2c(cc1Cl)nc1c(=O)[nH]c(=O)nc-1n2CCOCC(C)(C)C
inhibition [2]: 40%

CCc1cc2c(cc1Cl)nc1c(=O)[nH]c(=O)nc-1n2CCOCc1cccc(Br)c1
inhibition [2]: 17%

CCc1cc2c(cc1Cl)nc1c(=O)[nH]c(=O)nc-1n2CCOCC1CCNCC1
inhibition [2]: 60%

Oc1ccccc1C1=NC2c3ccccc3-c3ccccc3C2N1 (stereo not given)
inhibition [3]: 69%

Cc1cc2cc3c(=O)[nH]c(=O)cc-3n(CC(O)C(O)C(O)CO)c2cc1C (stereo not given)
inhibition [3]: 66.4%

CCc1cc2c(cc1Cl)nc1c(=O)[nH]c(=O)nc-1n2CCO
inhibition [2]: 54%

CCc1cc2c(cc1Cl)nc1c(=O)[nH]c(=O)nc-1n2CCOCC1CCCC1
inhibition [2]: 47%

CCc1cc2c(cc1Cl)nc1c(=O)[nH]c(=O)nc-1n2CCOc1ccc(-c2ccccc2)cc1
inhibition [2]: 13%

O=c1nc2n(CCN(CO)CO)c3cc(Cl)c(Cl)cc3nc-2c(=O)[nH]1
inhibition [2]: 17%
inhibition [3]: 37%

CCc1cc2c(cc1Cl)nc1c(=O)[nH]c(=O)nc-1n2C[C@H](O)[C@H](O)[C@H](O)CO
inhibition [2]: 40%
inhibition [3]: 59%

CCc1cc2c(cc1Cl)nc1c(=O)[nH]c(=O)nc-1n2CCOc1cc(F)cc(F)c1
inhibition [2]: -1%

CCc1cc2c(cc1Cl)nc1c(=O)[nH]c(=O)nc-1n2CCOCc1ccc(-c2ccccc2)cc1
inhibition [2]: 17%

COC1=C(N)C(=O)c2nc(-c3nc(C(=O)O)c(C)c(-c4ccc(OC)c(OC)c4O)c3N)ccc2C1=O
inhibition [3]: 66.3%

CC(=O)Nc1cc2[nH]c3nc(=O)n(Cc4ccccc4)c(=O)c-3nc2cc1C
inhibition [3]: 32%

Cc1cc2nc3[nH]c(=O)[nH]c(=O)c3nc2cc1C
inhibition [2]: 7%
inhibition [5]: inactive

CCc1cc2c(cc1Cl)nc1c(=O)[nH]c(=O)nc-1n2CCOc1ccc(C)cc1
inhibition [2]: 20%
